Results: ChEMBL document CHEMBL5634209, “Computational design, synthesis, and assessment of 3-(4-(4-(1,3,4-oxadiazol-2-yl)-1H-imidazol-2-yl)phenyl)-1,2,4-oxadiazole derivatives as effective epidermal growth factor receptor inhibitors: a prospective strategy for anticancer therapy” (RSC Med Chem, 2024)

Assays:
[1] = test system: PC-3; test: Antiproliferative activity against human PC-3 cells assessed as reduction in cell viability measured after 48 hrs by MTT assay; type: functional, cell-based; conditions: PC-3, 48 h
Outline: (§1)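 Cells were grown at 37 °C in 5% CO2 in medium with 10% FBS: RPMI-1640 for A549, DU-145 and HepG2, and DMEM/F12 for PC-3. They were seeded at 5×10^3/well. At 70–80% confluence they were exposed to a concentration range diluted from a 60 mM DMSO stock for 48 h at 37 °C, with 0.1% DMSO as vehicle. MTT 5 mg/mL stock was added for 4 h, formazan dissolved in DMSO, A570 read, and % inhibition calculated against control. IC50 was taken from the concentration series.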

[2] = test system: A549; test: Antiproliferative activity against human A549 cells assessed as reduction in cell viability measured after 48 hrs by MTT assay; type: functional, cell-based; conditions: A549, 48 h; outline: as §1
[3] = test system: HepG2; test: Antiproliferative activity against human HepG2 cells assessed as reduction in cell viability measured after 48 hrs by MTT assay; type: functional, cell-based; conditions: HepG2, 48 h; outline: as §1
[4] = test system: DU-145; test: Antiproliferative activity against human DU-145 cells assessed as reduction in cell viability measured after 48 hrs by MTT assay; type: functional, cell-based; conditions: DU-145, 48 h; outline: as §1
[5] = Cytotoxicity against African green monkey Vero cells assessed as reduction in cell viability measured after 48 hrs by MTT assay; type: toxicity, cell-based; conditions: African green monkey (Chlorocebus sabaeus)
[6] = Selectivity index, ratio of IC50 for cytotoxicity against African green monkey Vero cells to IC50 for antiproliferative activity against human PC-3 cells; type: toxicity, cell-based; conditions: Vero cells versus PC-3 cells, read-out: Ratio IC50
[7] = Selectivity index, ratio of IC50 for cytotoxicity against African green monkey Vero cells to IC50 for antiproliferative activity against human A549 cells; type: toxicity, cell-based; conditions: Vero cells versus A549 cells, read-out: Ratio IC50
[8] = Selectivity index, ratio of IC50 for cytotoxicity against African green monkey Vero cells to IC50 for antiproliferative activity against human HepG2 cells; type: toxicity, cell-based; conditions: Vero cells versus HepG2 cells, read-out: Ratio IC50
[9] = Selectivity index, ratio of IC50 for cytotoxicity against African green monkey Vero cells to IC50 for antiproliferative activity against human DU-145 cells; type: toxicity, cell-based; conditions: Vero cells versus DU-145 cells, read-out: Ratio IC50
[10] = molecular target: Epidermal growth factor receptor (Homo sapiens, UniProt P00533); test: Inhibition of wild type EGFR (unknown origin) incubated for 40 mins by Kinase Glo Max reagent based luminescence analysis
[11] = molecular target: Epidermal growth factor receptor (Homo sapiens, UniProt P00533, T790M); test: Inhibition of EGFR T790M mutant (unknown origin) incubated for 40 mins by Kinase Glo Max reagent based luminescence analysis
Sequence of Epidermal growth factor receptor (Homo sapiens, UniProt P00533, T790M) (P00533 25-1210 T790M limits assumed): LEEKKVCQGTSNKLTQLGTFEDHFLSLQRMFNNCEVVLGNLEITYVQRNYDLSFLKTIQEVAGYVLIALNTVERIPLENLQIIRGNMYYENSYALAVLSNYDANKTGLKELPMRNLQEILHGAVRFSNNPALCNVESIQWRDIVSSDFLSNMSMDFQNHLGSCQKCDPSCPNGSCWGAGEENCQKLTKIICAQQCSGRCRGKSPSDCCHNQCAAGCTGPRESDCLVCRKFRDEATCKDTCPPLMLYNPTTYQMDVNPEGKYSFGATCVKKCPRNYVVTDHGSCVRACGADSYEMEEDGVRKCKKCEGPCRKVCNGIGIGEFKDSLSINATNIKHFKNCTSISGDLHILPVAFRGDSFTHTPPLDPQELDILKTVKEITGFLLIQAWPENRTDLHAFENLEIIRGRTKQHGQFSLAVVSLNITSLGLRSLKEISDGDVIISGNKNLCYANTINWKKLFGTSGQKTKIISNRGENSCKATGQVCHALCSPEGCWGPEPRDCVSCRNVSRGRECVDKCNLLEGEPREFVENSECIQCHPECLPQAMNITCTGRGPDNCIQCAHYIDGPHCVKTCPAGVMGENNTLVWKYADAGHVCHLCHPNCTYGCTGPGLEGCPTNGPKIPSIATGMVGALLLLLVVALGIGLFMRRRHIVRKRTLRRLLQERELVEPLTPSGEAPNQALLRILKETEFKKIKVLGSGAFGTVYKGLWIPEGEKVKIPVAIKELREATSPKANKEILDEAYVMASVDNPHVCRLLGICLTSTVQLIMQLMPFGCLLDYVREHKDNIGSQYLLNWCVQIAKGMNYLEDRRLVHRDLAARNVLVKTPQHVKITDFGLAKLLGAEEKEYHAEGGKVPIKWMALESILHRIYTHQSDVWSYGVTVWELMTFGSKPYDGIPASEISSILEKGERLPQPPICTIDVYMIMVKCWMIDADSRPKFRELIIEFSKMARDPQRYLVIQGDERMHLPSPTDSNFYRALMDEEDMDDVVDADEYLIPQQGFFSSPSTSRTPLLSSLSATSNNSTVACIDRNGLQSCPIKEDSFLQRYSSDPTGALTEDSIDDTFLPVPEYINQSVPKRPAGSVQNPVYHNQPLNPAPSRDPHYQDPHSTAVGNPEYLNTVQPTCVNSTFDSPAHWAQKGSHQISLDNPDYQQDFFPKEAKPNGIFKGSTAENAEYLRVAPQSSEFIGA

Sequence of Epidermal growth factor receptor (Homo sapiens, UniProt P00533) (P00533 whole entry): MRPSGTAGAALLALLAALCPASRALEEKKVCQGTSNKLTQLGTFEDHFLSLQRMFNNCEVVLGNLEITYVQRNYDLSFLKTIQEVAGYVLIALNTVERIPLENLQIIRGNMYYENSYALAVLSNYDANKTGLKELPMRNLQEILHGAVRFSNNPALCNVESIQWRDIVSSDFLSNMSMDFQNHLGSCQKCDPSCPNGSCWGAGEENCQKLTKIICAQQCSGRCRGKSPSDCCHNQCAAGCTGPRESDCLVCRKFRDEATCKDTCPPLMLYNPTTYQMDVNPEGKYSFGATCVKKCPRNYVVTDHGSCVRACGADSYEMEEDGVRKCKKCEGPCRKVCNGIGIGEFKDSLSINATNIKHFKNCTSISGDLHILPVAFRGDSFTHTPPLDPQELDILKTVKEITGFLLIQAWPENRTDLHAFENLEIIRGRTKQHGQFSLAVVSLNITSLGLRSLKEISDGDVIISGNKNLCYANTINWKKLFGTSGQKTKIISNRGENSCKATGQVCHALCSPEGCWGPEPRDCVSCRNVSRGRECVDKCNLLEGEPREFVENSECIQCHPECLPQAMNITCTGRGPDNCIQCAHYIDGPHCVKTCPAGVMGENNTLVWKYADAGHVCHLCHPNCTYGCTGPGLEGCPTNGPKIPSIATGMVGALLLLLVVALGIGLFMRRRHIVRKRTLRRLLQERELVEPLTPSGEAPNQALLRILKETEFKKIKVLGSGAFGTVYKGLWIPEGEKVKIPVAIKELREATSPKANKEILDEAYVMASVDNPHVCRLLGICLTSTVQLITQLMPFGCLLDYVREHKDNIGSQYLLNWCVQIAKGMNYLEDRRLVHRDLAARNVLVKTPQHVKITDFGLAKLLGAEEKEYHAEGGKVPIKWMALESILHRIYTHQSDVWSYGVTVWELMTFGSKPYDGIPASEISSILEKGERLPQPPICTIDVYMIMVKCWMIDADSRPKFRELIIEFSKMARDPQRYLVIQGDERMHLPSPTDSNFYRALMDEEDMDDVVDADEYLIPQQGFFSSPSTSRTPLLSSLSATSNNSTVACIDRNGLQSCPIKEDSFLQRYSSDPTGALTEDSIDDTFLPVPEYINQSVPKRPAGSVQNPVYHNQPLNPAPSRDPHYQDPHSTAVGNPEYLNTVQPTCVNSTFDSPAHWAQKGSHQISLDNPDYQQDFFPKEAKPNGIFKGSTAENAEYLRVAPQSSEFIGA

Compound | IC50 [1] | IC50 [2] | IC50 [3] | IC50 [4] | IC50 at 48 h [5] | selectivity ratio [6] | selectivity ratio [7] | selectivity ratio [8] | selectivity ratio [9] | IC50 [10] | IC50 [11]
COc1cc([C@@H]2c3cc4c(cc3[C@@H](O[C@@H]3O[C@@H]5CO[C@@H](C)O[C@H]5[C@H](O)[C@H]3O)[C@H]3COC(=O)[C@H]23)OCO4)cc(OC)c1O [ETOPOSIDE] | 2.39 µM | 3.08 µM | 2.11 µM | 1.97 µM | > 25 µM | 10.5 | 8.11 | 11.8 | 12.7 |  | 
Clc1ccc(-c2nc(-c3ccc(-c4nc(-c5nnc(-c6ccncc6)o5)c[nH]4)cc3)no2)cc1 | 4.58 µM | 4.84 µM | 5.78 µM |  | > 25 µM | 5.46 | 5.16 | 4.32 |  |  | 
COc1ccc(-c2nc(-c3ccc(-c4nc(-c5nnc(-c6ccncc6)o5)c[nH]4)cc3)no2)cc1 | 1.29 µM | 1.1 µM | 1.24 µM | 1.74 µM | > 16 µM | 12.4 | 14.5 | 12.9 | 9.2 | 0.958 µM | 1.19 µM
COc1cc(OC)cc(-c2nc(-c3ccc(-c4nc(-c5nnc(-c6ccncc6)o5)c[nH]4)cc3)no2)c1 | 0.98 µM | 0.86 µM | 0.273 µM | 0.88 µM | > 15 µM | 15.3 | 17.4 | 54.9 | 17 | 0.217 µM | 1.23 µM
N#Cc1ccc(-c2nc(-c3ccc(-c4nc(-c5nnc(-c6ccncc6)o5)c[nH]4)cc3)no2)cc1 |  | 8.21 µM | 6.99 µM |  | > 23 µM |  | 2.8 | 3.29 |  |  | 
O=[N+]([O-])c1cc(-c2nc(-c3ccc(-c4nc(-c5nnc(-c6ccncc6)o5)c[nH]4)cc3)no2)cc([N+](=O)[O-])c1 | 6.22 µM | 5.49 µM | 3.61 µM |  | > 25 µM | 4.01 | 4.55 | 6.92 |  |  | 
